ChEMBL document CHEMBL1121475, “Inhibitors of indoleethylamine N-methyltransferase. Derivatives of 3-methyl-2-thiazolidinimine. In vitro, in vivo, and metabolic studies” (J Med Chem, 1980)

Experiments:
[1] = (§1) Dose that causes approximately 50% lethality in mice, when given perorally; assay type: ADME, organism-based; settings: mouse, in vivo, po
Procedure, shortened: (§2)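 Mice in groups of one to three were dosed orally. Deaths were scored on day 7 after dosing, and the LD50 was obtained by graphical interpolation.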

[2] = (§3) Dose that causes approximately 50% lethality in mice, when given intravenously; assay type: ADME, organism-based; settings: mouse, in vivo, iv
[3] = molecular target: Indolethylamine N-methyltransferase (Homo sapiens) (UniProt O95050); test: In vitro evaluation of Indoleethylamine-N-methyltransferase in human lung preparations for the ability to inhibit conversion of N-methyltryptamine (NMT) to N,N-dimethyltryptamine (DMT) at dose 2.5 ug/mL; assay type: tissue-based
Sequence of Indolethylamine N-methyltransferase (Homo sapiens) (O95050 whole entry): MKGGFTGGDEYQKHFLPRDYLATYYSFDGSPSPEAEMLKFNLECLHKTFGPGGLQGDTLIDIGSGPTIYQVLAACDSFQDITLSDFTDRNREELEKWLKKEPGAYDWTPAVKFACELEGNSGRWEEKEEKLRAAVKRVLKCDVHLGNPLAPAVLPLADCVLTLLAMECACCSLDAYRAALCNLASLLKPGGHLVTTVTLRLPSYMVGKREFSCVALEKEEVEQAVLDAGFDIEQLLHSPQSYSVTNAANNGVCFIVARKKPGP
Procedure, shortened: (§4)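 Human lung INMT was taken from the 50000g supernatant, cut with 40-60% ammonium sulfate, dialysed and purified on Sephadex G-150. The reaction contained 0.007 M N-methyltryptamine stock, S-[methyl-14C]adenosylmethionine and potassium phosphate, pH 7.9, in 0.105 mL, run 90 min at 37 °C. It was stopped with borate at pH 10. [14C]DMT was extracted into isoamyl alcohol and counted by scintillation.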

[4] = molecular target: Indolethylamine N-methyltransferase (Homo sapiens) (UniProt O95050); test: In vitro evaluation of Indoleethylamine-N-methyltransferase in human lung preparations for the ability to inhibit conversion of N-methyltryptamine (NMT) to N,N-dimethyltryptamine (DMT) at dose 25 ug/mL; assay type: tissue-based; procedure, shortened: as §4
Oryctolagus cuniculus [5] = test: 25 mg/kg of [14C]- radiolabeled compound was perorally injected in rabbit, and radioactivity content in urine was estimated at 0-6 h; assay type: ADME, organism-based; settings: in vivo, po
Procedure, shortened: (§5)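 Male New Zealand white rabbit (825 g) dosed by gavage at 25 mg/kg. The dosing solution was [14C]-labelled plus unlabelled drug in distilled water, 2 mg free base/mL, specific activity 1183 dpm/μg. Urine collected at 6, 24, 48 and 72 h and feces at 24, 48 and 72 h. Radioactivity is expressed as % of administered dose.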

Oryctolagus cuniculus [6] = test: 10 mg/kg of [14C]- radiolabeled compound was intravenously […] injected in rabbit, and radioactivity content in feces was estimated (total); assay type: ADME, organism-based; settings: in vivo, iv
Procedure, shortened: (§6)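 Male New Zealand white rabbit (825 g), [14C]-labelled drug given intravenously at 10 mg/kg. Urine collected at 6, 24, 48 and 72 h and feces at 24, 48 and 72 h post-dose. Radioactivity is counted and expressed as % of administered dose.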

Oryctolagus cuniculus [7] = test: 10 mg/kg of [14C]- radiolabeled compound was intravenously […] injected in rabbit, and radioactivity content in feces was estimated at 48-72 h; assay type: ADME, organism-based; settings: in vivo, iv; procedure, shortened: as §6
Oryctolagus cuniculus [8] = test: 25 mg/kg of [14C]- radiolabeled compound was perorally injected in rabbit, and radioactivity content in urine was estimated at 6-24 h; assay type: ADME, organism-based; settings: in vivo, po; procedure, shortened: as §5
Oryctolagus cuniculus [9] = test: 25 mg/kg of [14C]- radiolabeled compound was perorally injected in rabbit, and radioactivity content in urine was estimated at 24-48 h; assay type: ADME, organism-based; settings: in vivo, po; procedure, shortened: as §5
Mus musculus [10] = species: Mus musculus; test: as §1; assay type: functional; settings: po; procedure, shortened: as §2
Oryctolagus cuniculus [11] = test: 10 mg/kg of [14C]- radiolabeled compound was intravenously injected in rabbit, and radioactivity content in urine was estimated at 6-24 h; assay type: ADME, organism-based; settings: in vivo, iv; procedure, shortened: as §6
Oryctolagus cuniculus [12] = test: 10 mg/kg of [14C]- radiolabeled compound was intravenously […] injected in rabbit, and radioactivity content in feces was estimated at 24-48 h; assay type: ADME, organism-based; settings: in vivo, iv; procedure, shortened: as §6
Oryctolagus cuniculus [13] = test: 25 mg/kg of [14C]- radiolabeled compound was perorally injected in rabbit, and radioactivity content in urine was estimated at 48-72 h; assay type: ADME, organism-based; settings: in vivo, po; procedure, shortened: as §5
Oryctolagus cuniculus [14] = test: 25 mg/kg of [14C]- radiolabeled compound was perorally injected in rabbit, and radioactivity content in urine was estimated (total); assay type: ADME, organism-based; settings: in vivo, po; procedure, shortened: as §5
Oryctolagus cuniculus [15] = test: 10 mg/kg of [14C]- radiolabeled compound was intravenously injected in rabbit, and radioactivity content in urine was estimated at 24-48 h; assay type: ADME, organism-based; settings: in vivo, iv; procedure, shortened: as §6
Oryctolagus cuniculus [16] = test: 10 mg/kg of [14C]- radiolabeled compound was intravenously injected in rabbit, and radioactivity content in urine was estimated at 0-6 h; assay type: ADME, organism-based; settings: in vivo, iv; procedure, shortened: as §6
Oryctolagus cuniculus [17] = test: 25 mg/kg of [14C]- radiolabeled compound was orally (gavage) injected in rabbit, and radioactivity content in feces was estimated at 24-48 h; assay type: ADME, organism-based; settings: in vivo, po; procedure, shortened: as §5
Oryctolagus cuniculus [18] = test: 25 mg/kg of [14C]- radiolabeled compound was orally (gavage) injected in rabbit, and radioactivity content in feces was estimated (total); assay type: ADME, organism-based; settings: in vivo, po; procedure, shortened: as §5
Mus musculus [19] = test: as §3; assay type: functional; settings: iv
Oryctolagus cuniculus [20] = test: 10 mg/kg of [14C]- radiolabeled compound was intravenously injected in rabbit, and radioactivity content in urine was estimated at 48-72 h; assay type: ADME, organism-based; settings: in vivo, iv; procedure, shortened: as §6
Oryctolagus cuniculus [21] = test: 10 mg/kg of [14C]- radiolabeled compound was intravenously […] injected in rabbit, and radioactivity content in feces was estimated at 0-24 h; assay type: ADME, organism-based; settings: in vivo, iv; procedure, shortened: as §6
Oryctolagus cuniculus [22] = test: 25 mg/kg of [14C]- radiolabeled compound was orally (gavage) injected in rabbit, and radioactivity content in feces was estimated at 48-72 h; assay type: ADME, organism-based; settings: in vivo, po; procedure, shortened: as §5
Oryctolagus cuniculus [23] = test: 25 mg/kg of [14C]- radiolabeled compound was orally (gavage) injected in rabbit, and radioactivity content in feces was estimated at 0-24 h; assay type: ADME, organism-based; settings: in vivo, po; procedure, shortened: as §5
Oryctolagus cuniculus [24] = test: 10 mg/kg of [14C]- radiolabeled compound was intravenously injected in rabbit, and radioactivity content in urine was estimated (total); assay type: ADME, organism-based; settings: in vivo, iv; procedure, shortened: as §6
[25] = system: Indolethylamine N-methyltransferase (Oryctolagus cuniculus); test: Compound tested for inhibitory activity against rabbit lung Indoleethylamine-N-methyltransferase at oral dose 25 mg/kg *(p<0.026)
[26] = system: Indolethylamine N-methyltransferase (Oryctolagus cuniculus); test: Compound tested for inhibitory activity against rabbit lung Indoleethylamine-N-methyltransferase at intravenous dose 4 mg/kg *(p<0.027)
[27] = system: Indolethylamine N-methyltransferase (Oryctolagus cuniculus); test: In vivo evaluation of specific activity against rabbit lung Indoleethylamine-N-methyltransferase at oral dose of 25 mg/kg
[28] = Dose that causes approximately 50% lethality in mice, when given intraperitoneally; assay type: ADME, organism-based; settings: mouse, in vivo, ip
[29] = system: Indolethylamine N-methyltransferase (Oryctolagus cuniculus); test: Compound tested for inhibitory activity against rabbit lung Indoleethylamine-N-methyltransferase at oral dose 25 mg/kg
[30] = system: Indolethylamine N-methyltransferase (Oryctolagus cuniculus); test: In vivo evaluation of inhibitory activity against rabbit lung Indoleethylamine-N-methyltransferase at intravenous dose 10 mg/kg *(p<0.02)
[31] = system: Indolethylamine N-methyltransferase (Oryctolagus cuniculus); test: Compound tested for specific activity against rabbit lung Indoleethylamine-N-methyltransferase at oral dose of 20 mg/kg
[32] = system: Indolethylamine N-methyltransferase (Oryctolagus cuniculus); test: Compound tested for specific activity against rabbit lung Indoleethylamine-N-methyltransferase at intravenous dose of 10 mg/kg
[33] = system: Indolethylamine N-methyltransferase (Oryctolagus cuniculus); test: Compound tested for inhibitory activity against rabbit lung Indoleethylamine-N-methyltransferase at intravenous dose 4 mg/kg *(p<0.008
[34] = system: Indolethylamine N-methyltransferase (Oryctolagus cuniculus); test: In vivo evaluation of specific activity against rabbit lung Indoleethylamine-N-methyltransferase at intravenous dose of 4 mg/kg
[35] = system: Indolethylamine N-methyltransferase (Oryctolagus cuniculus); test: In vivo evaluation of specific activity against rabbit lung Indoleethylamine-N-methyltransferase at intravenous dose of 4 mg/kgmade acidic to pH 2 with dil. HCl
[36] = system: Indolethylamine N-methyltransferase (Oryctolagus cuniculus); test: Compound tested for inhibitory activity against rabbit lung Indoleethylamine-N-methyltransferase at 4 mg/kg intravenously

`CN1CCS/C1=N\CNC(=O)c1ccccc1` showed an LD50 [1] of 534 mg/kg and an LD50 [2] of 122 mg/kg.
Compound `CC(=O)CC(=O)/N=C1\SCCN1C` has an inhibition [3] of 24% and an inhibition [4] of 51%.
`CN1CCSC1=N` showed a Dose excreted (Oryctolagus cuniculus [5]) of 46.4%, a Dose excreted (Oryctolagus cuniculus [6]) of 4.3% and a Dose excreted (Oryctolagus cuniculus [7]) of 0.3%. It also gave a Dose excreted (Oryctolagus cuniculus [8]) of 38.8%, a Dose excreted (Oryctolagus cuniculus [9]) of 2.9% and an LD50 (Mus musculus [10]) of 432 mg/kg. It also gave a Dose excreted (Oryctolagus cuniculus [11]) of 27.7%, a Dose excreted (Oryctolagus cuniculus [12]) of 0.9% and a Dose excreted (Oryctolagus cuniculus [13]) of 1.6%. For the same compound, the Dose excreted (Oryctolagus cuniculus [14]) was 89.7%, the Dose excreted (Oryctolagus cuniculus [15]) was 5.3% and the Dose excreted (Oryctolagus cuniculus [16]) was 46.5%. The Dose excreted (Oryctolagus cuniculus [17]) was 0.6%, the Dose excreted (Oryctolagus cuniculus [18]) was 3.9% and the LD50 (Mus musculus [19]) was 118 mg/kg. The Dose excreted (Oryctolagus cuniculus [20]) was 3.3%, the Dose excreted (Oryctolagus cuniculus [21]) was 3.1% and the Dose excreted (Oryctolagus cuniculus [22]) was 0.1%. For the same compound, the Dose excreted (Oryctolagus cuniculus [23]) was 3.2% and the Dose excreted (Oryctolagus cuniculus [24]) was 82.8%.
`CN1CCS/C1=N\S(=O)(=O)[O-].[Na+]` showed an LD50 [1] greater than 5 mg/kg and an LD50 [2] greater than 2.5 mg/kg.
`CN1CCS/C1=N\C(=O)OC(C)(C)C` showed an LD50 [1] of 306 mg/kg, an LD50 [2] of 68 mg/kg and an inhibition [4] of 6%.
Compound `CN1CCS/C1=N\C(=O)c1cccnc1` has an inhibition [25] of 76.2%, an LD50 [1] of 570 mg/kg and an inhibition [3] of 0%. For the same compound, the LD50 [2] was 279 mg/kg, the inhibition [4] was 5% and the inhibition [26] was 37.8%. For the same compound, the Specific activity [27] was 18400 dpm.
For `CN1CCS/C1=N\C(=O)/N=C1\SCCN1C`, the LD50 [1] was 2000 mg/kg, the inhibition [4] was 0% and the LD50 [28] was 1140 mg/kg. It also gave a Specific activity [27] of 61200 dpm and an inhibition [29] of 31.9%.
`CC(=O)N[C@@H](Cc1ccccc1)C(=O)/N=C1\SCCN1C` gave an inhibition [30] of 84.7%.
`CN1CCS/C1=N\C(=O)CCC(=O)O` showed an LD50 [1] greater than 8 mg/kg, a Specific activity [31] of 34000 dpm and an inhibition [31] of 11.4%. It also gave an LD50 [2] of 1280 mg/kg, an inhibition [4] of 20% and a Specific activity [32] of 36100 dpm. It also gave an inhibition [32] of 35.8%.
In the case of `CC(=O)NC(Cc1ccccc1)C(=O)/N=C1\SCCN1C` (configuration not stated), the LD50 [1] is reported as 173 mg/kg, the inhibition [3] is reported as 8% and the inhibition [33] is reported as 28.9%. For the same compound, the Specific activity [34] was 60000 dpm, the inhibition [4] was 23% and the LD50 [28] was greater than 2000 mg/kg. It also gave a Specific activity [27] of 24100 dpm and an inhibition [29] of 69%.
`CCNC(=O)/N=C1\SCCN1C` gave an LD50 [1] of 203 mg/kg, an LD50 [2] of 1110 mg/kg and an inhibition [4] of 0%.
`CN1CCS/C1=N\C(=O)CN` showed an LD50 [1] of 4670 mg/kg, an inhibition [3] of 11% and an LD50 [2] of 549 mg/kg. It also gave an inhibition [4] of 54%.
In the case of `CC(=O)NCC(=O)/N=C1\SCCN1C`, the LD50 [1] is reported as 936 mg/kg, the Specific activity [35] is reported as 33200 dpm and the inhibition [3] is reported as 24%. The LD50 [2] was 408 mg/kg, the inhibition [4] was 51% and the inhibition [36] was 60.6%. The Specific activity [27] was 11600 dpm and the inhibition [29] was 84.9%.
